ChEMBL document CHEMBL2040734, “Benzothiazoles: search for anticancer agents” (2012)

How the values were obtained:
Type in all cases: functional
CAKI-1 = experiment: Cytotoxicity against human Caki1 cells assessed as cell growth at 0.01 uM after 48 hrs by sulforhodamine B assay; conditions: CAKI-1, 48 h, read-out: Activity
Outline: (§1)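 NCI-60 five-dose screen. Cells were grown in RPMI 1640 with 5% FBS and 2 mM L-glutamine and preincubated 24 h. Compound (DMSO stock) was tested at 0.01, 0.1, 1, 10 and 100 µM for 48 h at 37 °C. Cells were fixed in situ with cold TCA (final 10%) and stained with 0.4% SRB. A515 was read, and percent growth was calculated against time-zero and control plates.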

SK-MEL-2 [1] = experiment: Cytotoxicity against human SK-MEL-2 cells assessed as cell growth at 0.1 uM after 48 hrs by sulforhodamine B assay; conditions: SK-MEL-2, 48 h, read-out: Activity
COLO 205 [2] = experiment: Cytotoxicity against human COLO205 cells assessed as cell growth at 100 uM after 48 hrs by sulforhodamine B assay; conditions: COLO 205, 48 h, read-out: Activity; outline: as §1
OVCAR-8 [3] = experiment: Cytotoxicity against human OVCAR8 cells assessed as cell growth at 100 uM after 48 hrs by sulforhodamine B assay; conditions: OVCAR-8, 48 h, read-out: Activity
RXF 393 = experiment: Cytotoxicity against human RXF393 cells assessed as cell growth at 100 uM after 48 hrs by sulforhodamine B assay; conditions: RXF 393, 48 h, read-out: Activity
[4] = Cytotoxicity against human Hs 578T cells assessed as cell growth at 0.1 uM after 48 hrs by sulforhodamine B assay; conditions: read-out: Activity
Outline: (§2)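 Five-dose NCI panel run at 0.01, 0.1, 1, 10 and 100 µM. Cells were in RPMI 1640 with 5% FBS and 2 mM L-glutamine, seeded at 5000–40,000 cells/well and pre-incubated 24 h. Drug was diluted from a DMSO stock into medium with 50 µg/ml gentamicin. Exposure was 48 h at 37 °C, 5% CO2. Cells were fixed with cold TCA and stained with 0.4% SRB, read at 515 nm. Percent growth came from time-zero, control and test absorbances.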

CCRF-CEM = experiment: Cytotoxicity against human CCRF-CEM cells assessed as cell growth at 1 uM after 48 hrs by sulforhodamine B assay; conditions: read-out: Activity
Outline: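 CCRF-CEM suspension leukemia cells in RPMI 1640 with 5% FBS and 2 mM L-glutamine, plated 24 h before dosing. Five concentrations (0.01–100 µM) were applied from a DMSO stock for 48 h at 37 °C. Settled cells were fixed with 80% TCA (final 16%) and stained with SRB, with read-out at 515 nm. Percent growth was derived from time-zero and control absorbances.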

HCC 2998 = experiment: Cytotoxicity against human HCC2998 cells assessed as cell growth at 1 uM after 48 hrs by sulforhodamine B assay; conditions: HCC 2998, 48 h, read-out: Activity; outline: as §2
HCT-116 = experiment: Cytotoxicity against human HCT116 cells assessed as cell growth at 1 uM after 48 hrs by sulforhodamine B assay; conditions: HCT-116, 48 h, read-out: Activity; outline: as §2
HCT-15 = experiment: Cytotoxicity against human HCT15 cells assessed as cell growth at 1 uM after 48 hrs by sulforhodamine B assay; conditions: HCT-15, 48 h, read-out: Activity; outline: as §2
NCI/ADR-RES = experiment: Cytotoxicity against human NCI/ADR-RES cells assessed as cell growth at 1 uM after 48 hrs by sulforhodamine B assay; conditions: read-out: Activity
TK-10 = experiment: Cytotoxicity against human TK10 cells assessed as cell growth at 1 uM after 48 hrs by sulforhodamine B assay; conditions: TK-10, 48 h, read-out: Activity
COLO 205 [5] = experiment: Cytotoxicity against human COLO205 cells assessed as cell growth at 10 uM after 48 hrs by sulforhodamine B assay; conditions: COLO 205, 48 h, read-out: Activity; outline: as §1
MDA-MB-435 = experiment: Cytotoxicity against human MDA-MB-435 cells assessed as cell growth at 10 uM after 48 hrs by sulforhodamine B assay; conditions: MDA-MB-435, 48 h, read-out: Activity
RPMI-8226 = experiment: Cytotoxicity against human RPMI8226 cells assessed as cell growth at 100 uM after 48 hrs by sulforhodamine B assay; conditions: RPMI-8226, 48 h, read-out: Activity
EKVX [6] = experiment: Cytotoxicity against human EKVX cells assessed as cell growth at 100 uM after 48 hrs by sulforhodamine B assay; conditions: read-out: Activity; outline: as §2
NCI-H322M = experiment: Cytotoxicity against human NCI-H322M cells assessed as cell growth at 10 '-5 M after 48 hrs by sulforhodamine B assay; conditions: read-out: Activity
HT-29 = experiment: Cytotoxicity against human HT-29 cells assessed as cell growth at 10 '-5 M after 48 hrs by sulforhodamine B assay; conditions: HT-29, 48 h, read-out: Activity
Outline: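 Primary one-dose screen across the NCI 60-line panel at 10 µM. Cells were grown in RPMI 1640 with 5% FBS and 2 mM L-glutamine and held 24 h before drug. Drug was diluted from a DMSO concentrate. Exposure was 48 h at 37 °C, 5% CO2. Cells were fixed with TCA and stained with SRB, with absorbance read at 515 nm. Percent growth was calculated against time-zero and untreated control.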

KM12 = experiment: Cytotoxicity against human KM12 cells assessed as cell growth at 10 '-5 M after 48 hrs by sulforhodamine B assay; conditions: KM12, 48 h, read-out: Activity
OVCAR-8 [7] = experiment: Cytotoxicity against human OVCAR8 cells assessed as cell growth at 10 '-5 M after 48 hrs by sulforhodamine B assay; conditions: OVCAR-8, 48 h, read-out: Activity
SK-OV-3 = experiment: Cytotoxicity against human SKOV3 cells assessed as cell growth at 10 '-5 M after 48 hrs by sulforhodamine B assay; conditions: SK-OV-3, 48 h, read-out: Activity
SF-295 = experiment: Growth inhibition of human SF295 cells after 48 hrs by sulforhodamine B assay; conditions: SF-295, 48 h; for CC50: read-out: LC50 (the source's name)
Outline: (§3)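 Adherent NCI-60 lines were grown in RPMI 1640 with 5% FBS and 2 mM L-glutamine, plated at 5000–40,000 cells/well and preincubated 24 h. They were then exposed to five concentrations (0.01–100 µM, from a DMSO stock) for 48 h at 37 °C, 5% CO2. Cells were fixed with cold TCA (10% final, 60 min, 4 °C) and stained with 0.4% SRB. Dye was solubilized in 10 mM Tris base and A515 read. GI50 was derived from time-zero, control and treated absorbances.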

LOX IMVI = experiment: Growth inhibition of human LOXIMVI cells after 48 hrs by sulforhodamine B assay; outline: as §3
SK-MEL-2 [8] = experiment: Growth inhibition of human SK-MEL-2 cells after 48 hrs by sulforhodamine B assay; conditions: SK-MEL-2, 48 h; outline: as §3
EKVX [9] = experiment: Cytotoxicity against human EKVX cells assessed as cell growth at 0.01 uM after 48 hrs by sulforhodamine B assay; conditions: read-out: Activity; outline: as §2
COLO 205 [10] = experiment: Cytotoxicity against human COLO205 cells assessed as cell growth at 0.01 uM after 48 hrs by sulforhodamine B assay; conditions: COLO 205, 48 h, read-out: Activity; outline: as §1
NCI-H226 = experiment: Cytotoxicity against human NCI-H226 cells assessed as cell growth at 10 '-5 M after 48 hrs by sulforhodamine B assay; conditions: NCI-H226, 48 h, read-out: Activity

Compound `Clc1cccc(Cl)c1Nc1nc2cccc(Cl)c2s1` has a growth at 0.01 µM (CAKI-1) of 92%, a growth at 0.1 µM (SK-MEL-2 [1]) of 88% and a growth at 100 µM (COLO 205 [2]) of -52%. For the same compound, the growth at 100 µM (OVCAR-8 [3]) was -35%, the growth at 100 µM (RXF 393) was -40% and the growth at 0.1 µM [4] was 81%. For the same compound, the growth at 1 µM (CCRF-CEM) was 62%, the growth at 1 µM (HCC 2998) was 70% and the growth at 1 µM (HCT-116) was 51%. For the same compound, the growth at 1 µM (HCT-15) was 59%, the growth at 1 µM (NCI/ADR-RES) was 36% and the growth at 1 µM (TK-10) was 59%. It also gave a growth at 10 µM (COLO 205 [5]) of -91%, a growth at 10 µM (MDA-MB-435) of -77% and a growth at 100 µM (RPMI-8226) of -13%. For the same compound, the growth at 100 µM (EKVX [6]) was -73%, the growth at 10 µM (NCI-H322M) was 9.8% and the growth at 10 µM (HT-29) was -67.6%. For the same compound, the growth at 10 µM (KM12) was -68.5%, the growth at 10 µM (OVCAR-8 [7]) was -13.8% and the growth at 10 µM (SK-OV-3) was 6.87%. It also gave a GI50 (SF-295) of 459 nM, a TGI (SF-295) of 1900 nM and a CC50 (SF-295) of 4960 nM. The GI50 (LOX IMVI) was 1090 nM, the TGI (LOX IMVI) was 2510 nM and the GI50 (SK-MEL-2 [8]) was 1430 nM. The TGI (SK-MEL-2 [8]) was 3350 nM, the growth at 0.01 µM (EKVX [9]) was 96% and the growth at 0.01 µM (COLO 205 [10]) was 105%. For the same compound, the growth at 10 µM (NCI-H226) was -40.8%.
With `Cc1ccc2nc(Nc3c(C)cccc3C)sc2c1` the growth at 0.01 µM (CAKI-1) was 93%, the growth at 0.1 µM (SK-MEL-2 [1]) was 99% and the growth at 100 µM (COLO 205 [2]) was 64%. The growth at 100 µM (OVCAR-8 [3]) was 45%, the growth at 100 µM (RXF 393) was 24% and the growth at 0.1 µM [4] was 97%. The growth at 1 µM (CCRF-CEM) was 72%, the growth at 1 µM (HCC 2998) was 70% and the growth at 1 µM (HCT-116) was 66%. For the same compound, the growth at 1 µM (HCT-15) was 48%, the growth at 1 µM (NCI/ADR-RES) was 40% and the growth at 1 µM (TK-10) was 82%. For the same compound, the growth at 10 µM (COLO 205 [5]) was 49%, the growth at 10 µM (MDA-MB-435) was -26% and the growth at 100 µM (RPMI-8226) was 73%. It also gave a growth at 100 µM (EKVX [6]) of 53%, a growth at 10 µM (NCI-H322M) of 71% and a growth at 10 µM (HT-29) of 9.15%. The growth at 10 µM (KM12) was 11.1%, the growth at 10 µM (OVCAR-8 [7]) was 56.4% and the growth at 10 µM (SK-OV-3) was 47.1%. It also gave a GI50 (SF-295) of 725 nM, a TGI (SF-295) of over 100000 nM and a CC50 (SF-295) of over 100000 nM. For the same compound, the LC50 (LOX IMVI) was over 100000 nM, the TGI (LOX IMVI) was over 100000 nM and the LC50 (concentration killing 50% of cells present at time zero) (SK-MEL-2 [8]) was over 100000 nM. For the same compound, the TGI (SK-MEL-2 [8]) was over 100000 nM, the growth at 0.01 µM (EKVX [9]) was 93% and the growth at 0.01 µM (COLO 205 [10]) was 107%. For the same compound, the growth at 10 µM (NCI-H226) was 69.7%.
